Test results: ChEMBL document CHEMBL5661970 (Cancer Res, 2006)
Active and inactive are the calls of the source. No cut-off for these calls is given here.

What was measured:
DU-145 = assay: Antitumor activity against human DU-145 cells xenografted in gamma-irradiation induced RH-rnu/rnu athymic rat assessed as tumor growth inhibition at 1.0 mg/kg, po administered once daily for 2 weeks and measured on day 14 relative to control; format: functional; conditions: DU-145, light or radiation study, 336 h, read-out: TGI
Summary of the method: (§1)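 Rats were γ-irradiated with 7 Gy whole body, and 24 h later received s.c. tumor cells. Fragments (20-30 mg) from ~1,500 mm3 tumors were then implanted s.c. into irradiated athymic rats. Oral dosing at 0.2 or 1 mg/kg or vehicle ran once daily for 2 weeks from day 0. Tumors were measured with calipers twice weekly (length×width²×0.5). TGI% was taken versus vehicle on day 14 (BxPC-3: day 13), with an unpaired t test on RTV.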

[1] = molecular target: Platelet-derived growth factor receptor beta (Homo sapiens, UniProt P09619); assay: Inhibition of PDGFR-beta (unknown origin) in presence of ATP
NCI-H460 = assay: Antitumor activity against human NCI-H460 cells xenografted in gamma-irradiation induced RH-rnu/rnu athymic rat assessed as tumor growth inhibition at 0.2 mg/kg, po administered once daily for 2 weeks and measured on day 14 relative to control; format: functional; conditions: NCI-H460, light or radiation study, 336 h, read-out: TGI; summary of the method: as §1
OVCAR-3 = assay: Antitumor activity against human OVCAR-3 cells xenografted in gamma-irradiation induced RH-rnu/rnu athymic rat assessed as tumor growth inhibition at 1.0 mg/kg, po administered once daily for 2 weeks and measured on day 14 relative to control; format: functional; conditions: OVCAR-3, light or radiation study, 336 h, read-out: TGI; summary of the method: as §1
Calu-6 [2] = assay: Antitumor activity against human Calu-6 cells xenografted in RH-rnu/rnu athymic rat assessed as tumor growth inhibition at 0.2 mg/kg, po administered once daily for 6 to 21 days by DCE-MRI analysis; format: functional, organism-based; conditions: time 6-21 day
Summary of the method: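 Calu-6 tumor-bearing athymic rats were randomized at 274-287 mm3 and dosed orally at 0.2 or 1.0 mg/kg or vehicle once daily on days 0-13. Tumor growth was followed by T2-weighted MRI at 1.5 T through day 21.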

Calu-6 [3] = assay: Antitumor activity against human Calu-6 cells xenografted in RH-rnu/rnu athymic rat assessed as decreased microvessel density at 0.2 mg/kg, po administered for 14 days by immunofluorescence staining analysis relative to control; format: functional; set-up: scale not given: the % may be the effect or the level left; conditions: time 14 day
[4] = Average concentration at steady state in F344/N JcL-rnu athymic rat at 0.2 mg/kg/day, po measured upto 72 hrs by HPLC-MS/MS analysis; format: ADME, organism-based; conditions: in vivo
Summary of the method: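 Steady-state serum levels for repeated oral 0.2 mg/kg daily dosing were simulated from single-dose serum data (female F344/N JcL-rnu rats, four per group, tail-vein sampling to 72 h, HPLC-MS/MS, noncompartmental analysis), not measured directly.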

CAKI-1 = assay: Antitumor activity against human CAKI-1 cells xenografted in gamma-irradiation induced RH-rnu/rnu athymic rat assessed as tumor growth inhibition at 1.0 mg/kg, po administered once daily for 2 weeks and measured on day 14 relative to control; format: functional; conditions: CAKI-1, light or radiation study, 336 h, read-out: TGI; summary of the method: as §1
HUVEC = assay: Inhibition of cell migration in VEGF-induced serum-starved human HUVEC cells at 1 nmol/L incubated for 22 hrs by calcein AM staining based fluorescence plate reader analysis relative to control; format: functional
Summary of the method: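 HUVECs starved 5 h in EBM-2 with 0.1% BSA, placed in upper chamber of microchamber plate; lower chamber held 10 ng/mL VEGF, 0.1% FBS, 0.1% BSA. Compound in both chambers. After 22 h, migrated cells stained with 4 μg/mL calcein AM, read at 485/530 nm; 100%/0% set with/without VEGF in 0.1% DMSO; n = 10.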

PC-3 = assay: Antitumor activity against human PC-3 cells xenografted in gamma-irradiation induced RH-rnu/rnu athymic rat assessed as tumor growth inhibition at 1.0 mg/kg, po administered once daily for 2 weeks and measured on day 14 relative to control; format: functional; conditions: PC-3, light or radiation study, 336 h, read-out: TGI

Chain of Platelet-derived growth factor receptor beta (P09619 whole entry): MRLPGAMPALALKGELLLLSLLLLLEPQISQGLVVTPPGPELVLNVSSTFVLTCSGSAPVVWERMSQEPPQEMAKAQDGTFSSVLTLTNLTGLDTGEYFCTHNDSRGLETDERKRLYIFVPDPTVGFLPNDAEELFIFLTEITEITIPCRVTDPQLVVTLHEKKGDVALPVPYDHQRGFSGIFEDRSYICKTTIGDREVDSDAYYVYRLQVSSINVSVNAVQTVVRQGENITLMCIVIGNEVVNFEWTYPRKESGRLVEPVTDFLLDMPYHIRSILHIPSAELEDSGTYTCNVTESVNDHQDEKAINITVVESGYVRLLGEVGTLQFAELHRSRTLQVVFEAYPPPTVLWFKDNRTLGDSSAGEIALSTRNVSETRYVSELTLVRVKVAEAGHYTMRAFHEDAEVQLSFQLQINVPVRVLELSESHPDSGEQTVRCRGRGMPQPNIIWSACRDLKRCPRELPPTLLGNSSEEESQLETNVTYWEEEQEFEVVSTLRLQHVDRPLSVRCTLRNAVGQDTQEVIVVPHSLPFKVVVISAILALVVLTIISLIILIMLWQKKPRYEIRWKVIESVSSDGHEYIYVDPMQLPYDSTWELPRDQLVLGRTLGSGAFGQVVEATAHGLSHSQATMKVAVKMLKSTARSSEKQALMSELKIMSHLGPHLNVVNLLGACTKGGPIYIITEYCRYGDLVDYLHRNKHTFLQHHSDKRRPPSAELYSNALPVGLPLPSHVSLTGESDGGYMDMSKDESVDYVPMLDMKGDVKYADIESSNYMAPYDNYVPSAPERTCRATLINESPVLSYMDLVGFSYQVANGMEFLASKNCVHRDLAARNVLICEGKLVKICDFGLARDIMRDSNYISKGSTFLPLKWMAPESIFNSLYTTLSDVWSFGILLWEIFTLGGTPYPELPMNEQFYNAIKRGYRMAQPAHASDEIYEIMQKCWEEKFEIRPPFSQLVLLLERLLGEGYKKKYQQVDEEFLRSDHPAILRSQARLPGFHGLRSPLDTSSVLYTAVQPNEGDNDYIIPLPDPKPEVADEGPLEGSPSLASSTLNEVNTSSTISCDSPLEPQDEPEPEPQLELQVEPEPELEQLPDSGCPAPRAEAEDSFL

Q: Which results are given for COc1cc2nccc(Oc3ccc(NC(=O)Nc4cc(C)on4)c(Cl)c3)c2cc1OC [TIVOZANIB]?
A: inhibition in vivo at 1 mg/kg (DU-145): > 100%; IC50 [1]: 0.049 µM; inhibition in vivo at 0.2 mg/kg (NCI-H460): 68.8%; inhibition in vivo at 1 mg/kg (OVCAR-3): 98.5%; Activity (Calu-6 [2]): Active; Activity (Calu-6 [3]): 42.5%; Cave,ss [4]: 69.5 ng/mL; inhibition in vivo at 1 mg/kg (CAKI-1): > 100%; inhibition at 0.001 µM (HUVEC): ~40%; inhibition in vivo at 1 mg/kg (PC-3): 95.9%
